The values that follow come from ChEMBL document CHEMBL1121408, “Cyclophosphamide potentiation and aldehyde oxidase inhibition by phosphorylated aldehydes and acetals” (J Med Chem, 1980).

For test [1], the system named is Mus musculus. The test is described as follows: Percent increase in life span of mice bearing L1210 ascites cells compared to control (in vivo). Format: functional. In outline: (§1)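 BDF1 female mice (18-20 g), groups of six, implanted ip with 10^5 L1210 ascites cells. On day 1 (24 h later), a single ip injection of test agent at 200 mg/kg, alone or with cyclophosphamide at 100 mg/kg, as a solution or suspension in 5% Tween 80 in normal saline, pH 4. Acetals were heated at 80 °C for 2 h just before injection. Vehicle-only controls were run. Deaths were recorded daily. %ILS = (mean treated life span − mean control)/mean control × 100, with survivors capped at 30 days. Survival was scored as the percent of each group alive 50 days after day 1.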

The test system of test [2] is Mus musculus. The test is described as follows: Percent animals surviving 50 days from day 1 (in vivo). Format: functional. In outline: as §1

In the test on Mus musculus [1], `CCOC(CCP(=O)(OCC)OCC)OCC` returned an ILC of 204%. The same compound registered a Cures in the test on Mus musculus [2] of 83%.

As for `CCOP(=O)(CC=O)OCC`, the ILC in the test on Mus musculus [1] was determined as 180%. Besides, the Cures in the test with Mus musculus [2] amounted to 67%.

Compound `CCOP(=O)(CCC=O)c1ccccc1` (stereo not given) gave an ILC in the test on Mus musculus [1] of 175%. Also, the Cures with Mus musculus [2] stood at 83%.

In turn, `CCOC(CCP(=O)(OCC)c1ccccc1)OCC` (stereo not given) had an ILC with Mus musculus [1] of 166%. The compound further had a Cures in the test on Mus musculus [2] of 50%.

Take `Cc1ncc(CO)c(C=O)c1O` [PYRIDOXAL]: the ILC in the test on Mus musculus [1] is 164%. This compound also showed a Cures in the test with Mus musculus [2] of 33%.
